ChEMBL document CHEMBL1135874, “Novel agents combining platelet activating factor (PAF) receptor antagonist with thromboxane synthase inhibitor (TxSI)” (Bioorg Med Chem Lett, 2002)

What was measured:
[1] = target: T1, Thromboxane-A synthase (Rattus norvegicus) (UniProt P49430); assay: Thromboxane synthase inhibitor (TxSI) activity assessed by ex vivo inhibition of serum TXB2 production in rat after Intravenous administration; assay type: functional, organism-based
T1 sequence (whole entry): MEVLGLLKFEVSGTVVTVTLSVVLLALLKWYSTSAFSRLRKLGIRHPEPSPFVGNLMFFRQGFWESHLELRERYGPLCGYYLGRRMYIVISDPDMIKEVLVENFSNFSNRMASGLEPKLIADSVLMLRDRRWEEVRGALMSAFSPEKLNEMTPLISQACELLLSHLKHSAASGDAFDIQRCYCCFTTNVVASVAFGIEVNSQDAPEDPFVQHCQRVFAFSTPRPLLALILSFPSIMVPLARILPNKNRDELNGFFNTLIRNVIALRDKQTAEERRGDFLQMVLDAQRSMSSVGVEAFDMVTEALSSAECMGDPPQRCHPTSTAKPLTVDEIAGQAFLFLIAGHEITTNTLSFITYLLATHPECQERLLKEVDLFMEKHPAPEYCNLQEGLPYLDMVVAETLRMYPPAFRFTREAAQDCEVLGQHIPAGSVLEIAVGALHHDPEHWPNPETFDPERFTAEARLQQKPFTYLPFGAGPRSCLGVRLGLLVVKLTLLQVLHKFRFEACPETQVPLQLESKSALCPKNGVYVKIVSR
How it was run: (§1)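 Rats dosed intravenously or orally. Blood was then taken, and serum TxB2 production was measured ex vivo. Values are reported as ED50 doses in mg/kg. Oral testing used the same method as intravenous testing.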

[2] = Inhibition of Platelet activating factor (PAF)- induced platelet aggregation in rabbit platelet rich plasma (PRP); assay type: functional
[3] = target: Platelet-activating factor receptor (Mus musculus) (UniProt Q62035); assay: Antagonism of Platelet activating factor (PAF) activity in mice after oral administration, assayed by PAF-induced death; assay type: functional, organism-based
How it was run: (§2)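 Mice dosed with test agent intravenously or orally, then injected with a lethal dose of PAF. Protection from PAF-induced death was scored. ED50 was taken as the dose that reduced mortality by 50%. Oral testing used the same method as intravenous testing.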

[4] = target: Platelet-activating factor receptor (Mus musculus) (UniProt Q62035); assay: Antagonism of Platelet activating factor (PAF)in mice after Intravenous administration, assayed by PAF-induced death; assay type: functional, organism-based; how it was run: as §2
Thromboxane-A synthase = target: T2, Thromboxane-A synthase (Homo sapiens, UniProt P24557); assay: In vitro inhibition of thromboxane synthase (TXA2) in human platelet microsomes [reduced formation of TXB2 from prostaglandin H2(PGH2)]; assay type: functional, Microsome
T2 sequence (P24557 whole entry): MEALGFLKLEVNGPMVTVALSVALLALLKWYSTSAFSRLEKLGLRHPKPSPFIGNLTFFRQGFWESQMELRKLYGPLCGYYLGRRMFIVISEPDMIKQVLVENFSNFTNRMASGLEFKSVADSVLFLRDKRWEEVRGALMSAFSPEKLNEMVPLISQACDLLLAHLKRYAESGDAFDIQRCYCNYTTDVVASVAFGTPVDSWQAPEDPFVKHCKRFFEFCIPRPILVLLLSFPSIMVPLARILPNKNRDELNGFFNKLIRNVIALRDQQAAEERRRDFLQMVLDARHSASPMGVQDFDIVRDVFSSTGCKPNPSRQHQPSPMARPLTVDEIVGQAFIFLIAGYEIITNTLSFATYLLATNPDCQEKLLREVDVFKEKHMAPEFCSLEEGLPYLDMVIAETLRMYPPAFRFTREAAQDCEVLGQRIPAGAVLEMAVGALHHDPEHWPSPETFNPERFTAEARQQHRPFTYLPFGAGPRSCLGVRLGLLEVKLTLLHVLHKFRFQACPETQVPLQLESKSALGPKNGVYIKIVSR

[5] = target: T1, Thromboxane-A synthase (Rattus norvegicus); assay: Thromboxane synthase inhibitor (TxSI) activity was assessed by ex vivo inhibition of serum TXB2 production in rat after oral administration; assay type: functional, organism-based; how it was run: as §1

Platelet-activating factor receptor (Mus musculus), sequence (Q62035 whole entry): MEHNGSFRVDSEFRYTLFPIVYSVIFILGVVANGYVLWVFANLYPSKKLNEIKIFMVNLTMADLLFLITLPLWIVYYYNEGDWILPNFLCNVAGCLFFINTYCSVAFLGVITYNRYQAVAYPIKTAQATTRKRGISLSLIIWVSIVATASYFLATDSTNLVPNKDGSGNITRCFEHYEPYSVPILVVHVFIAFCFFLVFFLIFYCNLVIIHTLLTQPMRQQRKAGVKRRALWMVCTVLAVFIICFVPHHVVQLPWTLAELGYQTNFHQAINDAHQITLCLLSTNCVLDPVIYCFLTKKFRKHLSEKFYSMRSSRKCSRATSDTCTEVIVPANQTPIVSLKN

SMILES	ED50 [1] [mg/kg]	IC50 [2] [nM]	ED50 [3] [mg/kg]	ED50 [4] [mg/kg]	IC50 (Thromboxane-A synthase; read-out: IC50) [nM]	ED50 [5] [mg/kg]	IC50 (Thromboxane-A synthase)
CCOC(=O)CCCCO/N=C(\c1ccc(C(=O)N2CCc3c(sc4c3C(c3ccccc3Cl)=NC(C)c3nnc(C)n3-4)C2)cc1)c1cccnc1 (centres undefined)	> 1	100	0.5	0.2	–	–	–
CCOC(=O)CCCC/C=C(/c1cccnc1)c1cccc(CN2CCc3c(sc4c3C(c3ccccc3Cl)=NC(C)c3nnc(C)n3-4)C2)c1 (centres undefined)	0.71	39	> 10	0.6	68	3.2	–
CCOC(=O)CCCCO/N=C(\c1ccc(CN2CCc3c(sc4c3C(c3ccccc3Cl)=NC(C)c3nnc(C)n3-4)C2)cc1)c1cccnc1 (centres undefined)	1	46	> 10	1.35	80	> 10	–
Cc1nnc2n1-c1sc3c(c1C(c1ccccc1Cl)=NC2C)CCN(Cc1cccc(/C(=N\OCCCCC(=O)O)c2cccnc2)c1)C3 (centres undefined)	1	980	> 10	0.47	24	10	–
CCOC(=O)CCCCO/N=C(/c1cccnc1)c1ccccc1C(=O)N1CCc2c(sc3c2C(c2ccccc2Cl)=NC(C)c2nnc(C)n2-3)C1 (centres undefined)	> 1	200	> 10	2.4	> 1000	–	–
Cc1nnc2n1-c1sc3c(c1C(c1ccccc1Cl)=NC2C)CCN(Cc1cccc(/C(=N\OCCCCC(=O)OCCN2CCOCC2)c2cccnc2)c1)C3 (centres undefined)	0.77	81	> 10	0.54	151	8.9	–
O=C(O)CCCC/C=C(/c1ccccc1)c1cccnc1	0.01	–	–	–	–	0.05	–
CCOC(=O)CCCCO/N=C(\c1ccc(COCC(=O)N2CCc3c(sc4c3C(c3ccccc3Cl)=NC(C)c3nnc(C)n3-4)C2)cc1)c1cccnc1 (centres undefined)	> 1	60	> 10	4.2	58	–	–
CCOC(=O)CCCCO/N=C(/c1cccnc1)c1cccc(CCCC(=O)N2CCc3c(sc4c3C(c3ccccc3Cl)=NC(C)c3nnc(C)n3-4)C2)c1 (centres undefined)	> 1	39	> 10	1.05	41	–	–
O=C(O)/C=C/c1ccc(Cn2ccnc2)cc1	0.02	–	–	–	–	0.1	–
CCOC(=O)CCCCO/N=C(/c1cccnc1)c1cccc(CCCCN2CCc3c(sc4c3C(c3ccccc3Cl)=NC(C)c3nnc(C)n3-4)C2)c1 (centres undefined)	0.53	54	> 10	0.38	21	6.9	–
CCOC(=O)CCCCO/N=C(\c1ccccc1)c1cccnc1	0.01	–	–	–	1	> 0.1	–
CCOC(=O)C1=C(c2ccc(-n3c(C)nc4cnccc43)cc2)NC(C)=C(C(=O)Nc2ccccn2)C1c1ccccc1Cl (centres undefined)	–	–	1.55	0.1	–	–	Not Active
CCOC(=O)CCCCO/N=C(/c1cccnc1)c1cccc(CN2CCc3c(sc4c3C(c3ccccc3Cl)=NCc3nnc(C)n3-4)C2)c1	0.1	200	> 10	0.8	65	> 10	–
CCCNC(=O)CCCCO/N=C(/c1cccnc1)c1cccc(CN2CCc3c(sc4c3C(c3ccccc3Cl)=NC(C)c3nnc(C)n3-4)C2)c1 (centres undefined)	> 1	71	> 10	0.54	540	–	–
Cc1nnc2n1-c1sc3c(c1C(c1ccccc1Cl)=NC2C)CCNC3 (centres undefined)	–	245	–	> 5	> 1000	–	–
Cc1nnc2n1-c1sc3c(c1C(c1ccccc1Cl)=NC2C)CCN(Cc1cccc(/C(=N\OCCCCC(=O)OCCCc2cccnc2)c2cccnc2)c1)C3 (centres undefined)	> 1	65	> 10	0.54	> 1000	–	–
CCOC(=O)CCCCO/N=C(\c1ccc(CC(=O)N2CCc3c(sc4c3C(c3ccccc3Cl)=NC(C)c3nnc(C)n3-4)C2)cc1)c1cccnc1 (centres undefined)	> 1	85	> 10	4.2	69	–	–
CCOC(=O)CCCC/C=C(\c1ccc(CN2CCc3c(sc4c3C(c3ccccc3Cl)=NC(C)c3nnc(C)n3-4)C2)cc1)c1cccnc1 (centres undefined)	1	32	1.6	0.55	72	5.2	–
Cc1nnc2n1-c1sc3c(c1C(c1ccccc1Cl)=NC2C)CCN(Cc1cccc(/C(=N\OCCCCC(=O)OCc2ccccc2)c2cccnc2)c1)C3 (centres undefined)	> 1	98	> 10	0.54	465	–	–
CCOC(=O)CCCCO/N=C(/c1cccnc1)c1cccc(C(=O)N2CCc3c(sc4c3C(c3ccccc3Cl)=NC(C)c3nnc(C)n3-4)C2)c1 (centres undefined)	> 1	60	2.3	0.47	–	–	–
CCOC(=O)CCCCO/N=C(/c1cccnc1)c1cccc(CN2CCc3c(sc4c3C(c3ccccc3Cl)=NC(C)c3nnc(C)n3-4)C2)c1 (centres undefined)	0.1	47	> 10	0.2	59	> 10	–
